Results as given in ChEMBL document CHEMBL4622996, “Discovery of Vixotrigine: A Novel Use-Dependent Sodium Channel Blocker for the Treatment of Trigeminal Neuralgia” (ACS Med Chem Lett, 2020).
pIC50: −log10 of the molar value.

Columns and labels:
[1] = Free plasma concentration in complete Freund's adjuvant-induced rat model at 1 mg/kg, po measured after 1 hr; type: ADME, organism-based; settings: in vivo
[2] = target: T1, Sodium channel protein type 3 subunit alpha (Homo sapiens, UniProt Q9NY46); experiment: Inhibition of Nav1.3 (unknown origin) expressed in HEK293 cells assessed as 15% inhibition of sodium current incubated for 3 to 3.5 mins by electrophysiology assay; type: cell-based
Procedure, shortened: (§1)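 HEK293 cells stably expressing NaV1.3, grown in DMEM-F12 with 10% FBS at 37 °C, dissociated at 50–70% confluency; IonWorksHT planar patch clamp at 21–23 °C, amphotericin perforated access; intracellular K-gluconate 100, KCl 40, MgCl2 3.2, EGTA 3, HEPES 5 mM, pH 7.3.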
Target sequence in this assay (Q9NY46 whole entry, looked up): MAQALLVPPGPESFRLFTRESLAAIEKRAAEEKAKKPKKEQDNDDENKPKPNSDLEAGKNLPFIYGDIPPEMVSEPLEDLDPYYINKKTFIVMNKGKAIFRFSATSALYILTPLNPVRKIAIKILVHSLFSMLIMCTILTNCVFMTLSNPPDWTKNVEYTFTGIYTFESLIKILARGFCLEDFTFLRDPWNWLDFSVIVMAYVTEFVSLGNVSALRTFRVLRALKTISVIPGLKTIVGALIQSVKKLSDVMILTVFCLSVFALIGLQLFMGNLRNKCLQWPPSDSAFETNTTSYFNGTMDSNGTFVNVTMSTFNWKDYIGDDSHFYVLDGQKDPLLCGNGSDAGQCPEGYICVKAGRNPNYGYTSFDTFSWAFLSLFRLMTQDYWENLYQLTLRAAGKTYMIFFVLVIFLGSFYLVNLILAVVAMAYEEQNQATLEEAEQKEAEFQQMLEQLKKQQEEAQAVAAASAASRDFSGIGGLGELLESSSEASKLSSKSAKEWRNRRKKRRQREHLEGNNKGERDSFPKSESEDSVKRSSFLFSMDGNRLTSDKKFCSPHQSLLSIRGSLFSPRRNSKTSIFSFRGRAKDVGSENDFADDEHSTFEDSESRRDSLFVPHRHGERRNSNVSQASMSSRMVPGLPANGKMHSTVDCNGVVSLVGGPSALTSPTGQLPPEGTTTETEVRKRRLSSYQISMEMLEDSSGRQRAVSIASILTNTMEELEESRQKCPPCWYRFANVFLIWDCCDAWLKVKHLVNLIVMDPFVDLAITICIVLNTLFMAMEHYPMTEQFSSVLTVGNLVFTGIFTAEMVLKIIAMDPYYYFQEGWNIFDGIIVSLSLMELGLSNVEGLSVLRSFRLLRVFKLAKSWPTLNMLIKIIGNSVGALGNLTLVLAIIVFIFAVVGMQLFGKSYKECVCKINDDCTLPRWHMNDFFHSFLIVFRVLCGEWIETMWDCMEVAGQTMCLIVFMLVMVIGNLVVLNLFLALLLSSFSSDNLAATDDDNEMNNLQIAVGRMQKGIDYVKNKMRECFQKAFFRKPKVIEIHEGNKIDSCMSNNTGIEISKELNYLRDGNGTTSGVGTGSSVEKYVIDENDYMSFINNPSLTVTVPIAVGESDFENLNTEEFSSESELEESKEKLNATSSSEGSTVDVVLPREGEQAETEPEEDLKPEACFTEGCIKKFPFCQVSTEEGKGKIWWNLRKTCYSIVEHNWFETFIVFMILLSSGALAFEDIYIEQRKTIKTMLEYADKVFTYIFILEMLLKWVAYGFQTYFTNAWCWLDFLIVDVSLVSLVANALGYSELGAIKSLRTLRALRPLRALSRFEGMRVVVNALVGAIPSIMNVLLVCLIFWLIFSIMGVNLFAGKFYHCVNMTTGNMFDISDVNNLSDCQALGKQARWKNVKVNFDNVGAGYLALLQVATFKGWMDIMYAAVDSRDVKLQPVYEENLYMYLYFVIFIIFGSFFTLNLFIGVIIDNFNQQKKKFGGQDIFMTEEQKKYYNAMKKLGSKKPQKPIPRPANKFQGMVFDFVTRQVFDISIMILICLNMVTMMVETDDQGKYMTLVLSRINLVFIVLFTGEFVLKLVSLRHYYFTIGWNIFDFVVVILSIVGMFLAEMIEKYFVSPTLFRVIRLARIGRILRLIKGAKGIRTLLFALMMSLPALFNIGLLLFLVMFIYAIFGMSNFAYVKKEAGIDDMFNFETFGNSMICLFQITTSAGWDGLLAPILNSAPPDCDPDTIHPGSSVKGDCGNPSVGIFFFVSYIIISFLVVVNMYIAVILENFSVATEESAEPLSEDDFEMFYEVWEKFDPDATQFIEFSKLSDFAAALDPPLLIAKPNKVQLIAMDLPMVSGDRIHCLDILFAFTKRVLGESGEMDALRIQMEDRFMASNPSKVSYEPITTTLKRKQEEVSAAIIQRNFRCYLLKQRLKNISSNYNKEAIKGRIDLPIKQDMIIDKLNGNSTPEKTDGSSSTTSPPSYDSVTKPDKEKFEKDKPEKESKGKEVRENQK

[3] = target: T1, Sodium channel protein type 3 subunit alpha; experiment: Inhibition of Nav1.3 (unknown origin) expressed in HEK293 cells assessed as inhibition of sodium current incubated for 3 to 3.5 mins by electrophysiology assay; type: cell-based; procedure, shortened: as §1
Target sequence in this assay (Q9NY46 whole entry): as the sequence (Q9NY46 whole entry, looked up) above

Cp(f) [1]: 7.8 ng/mL
log(activity) [2]: -5.5
pIC50 [3]: 4.20
Structure (SMILES): Cl.NC(=O)[C@@H]1CC[C@H](c2ccc(OCc3ccccc3F)cc2)N1 [RAXATRIGINE HYDROCHLORIDE]
